Assay [1] has as its system Cavia porcellus. The assay is described as follows: In vivo inhibition of capsaicin-induced plasma extravasation in the trachea of guinea pigs after peroral administration. It counts as functional. The note with it: po, read-out: ID50 (the source's name). The essentials:
(§1)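 Male Hartley guinea pigs (n = 5–8) under pentobarbital 35 mg/kg ip. Compound given iv 5 min, or orally 60 min, before iv capsaicin (150 µg/kg) plus Evans blue (20 mg/kg) in ethanol-saline 3:7. After 10 min, animals were perfused with saline and the trachea weighed.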

The subject of assay [2] is Cavia porcellus. Nature of the assay: Effective dose that increased the bladder volume threshold of urethane anesthetized guinea pigs by 30%. It counts as functional. The essentials:
(§2)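 Urethane-anesthetized guinea pigs; bladder volume threshold read before dosing (mean of last two stable trials as control) and again 10 min after iv injection. Compound in 80% DMSO, 0.1 mL/100 g body weight. Effect given as % rise in volume threshold over predrug value; ED30 is the dose raising threshold by 30%, with 6–12 animals per dose and 95% confidence limits.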

Assay [3] deals with Cavia porcellus. Nature of the assay: Shut down time of distension induced rhythmic bladder contractions in urethane anesthetized guinea pigs after a intravenous dose of 0.3 mg/kg of the compound. It counts as functional. The essentials:
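Urethane-anesthetized guinea pigs; saline (39 °C) infused stepwise (0.2 mL) into the bladder via a dome needle until rhythmic isovolumetric contractions appeared. Compound in DMSO (0.05 mL/100 g) given iv at 0.3 mg/kg. Shutdown time (interval between contractions, 30 min cutoff) reported as mean ± SE, compared with the vehicle group mean by Dunnett's test.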

Assay [4] relates to Cavia porcellus. The assay is described as follows: Inhibition of capsaicin-induced plasma extravasation in guinea pig trachea by peroral administration. The format is functional. Particulars: po, read-out: ID50 (the source's name). Put shortly:
as §1

For another assay, the target named is Substance-P receptor (Homo sapiens, UniProt P25103). Nature of the assay: Tachykinin receptor 1 antagonistic activity as ability to inhibit [125I]BH-SP binding in human IM-9 cells (lymphoblast cells). It counts as cell-based.
Assay [5] relates to Cavia porcellus. Nature of the assay: In vivo inhibition of capsaicin-induced plasma extravasation in the trachea of guinea pigs after intravenous administration. It counts as functional. Put shortly: as §1
For assay [6], the system named is Cavia porcellus. The assay is described as follows: Increased bladder volume threshold in urethane anesthetized guinea pigs by 30%. The format is functional. The essentials: as §2

Values joined by “and” are separate entries in the source; they are usually repeats but may differ in a detail not shown here. Equal values may be shown once.

Sequence of Substance-P receptor (P25103 whole entry): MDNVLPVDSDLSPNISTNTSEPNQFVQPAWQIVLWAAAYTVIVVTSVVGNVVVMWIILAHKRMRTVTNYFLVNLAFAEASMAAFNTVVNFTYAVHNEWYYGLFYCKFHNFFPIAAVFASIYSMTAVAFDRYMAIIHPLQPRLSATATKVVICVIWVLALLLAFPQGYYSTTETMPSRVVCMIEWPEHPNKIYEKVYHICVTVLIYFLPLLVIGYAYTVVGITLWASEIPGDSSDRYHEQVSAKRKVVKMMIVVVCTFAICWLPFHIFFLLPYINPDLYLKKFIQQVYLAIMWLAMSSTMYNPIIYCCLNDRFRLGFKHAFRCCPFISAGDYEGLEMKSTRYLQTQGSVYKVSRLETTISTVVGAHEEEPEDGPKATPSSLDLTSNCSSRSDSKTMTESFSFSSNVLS

Turning to `Cc1ccc(-c2c3n(c(=O)c4ncccc24)C[C@@H](C)CN(Cc2cc(C(F)(F)F)cc(C(F)(F)F)c2)C3=O)cc1`, the ED50 with Cavia porcellus [1] was found to be 0.033 mg/kg. This compound also gave an ED30 with Cavia porcellus [2] of 0.16 mg/kg. Moreover, the Shutdown time in the assay with Cavia porcellus [3] is 17.9 min.

One may read the IC50 as the concentration that gives 50% inhibition. In the case of `Cc1ccc(-c2c3n(c(=O)c4ncccc24)CCCN(Cc2cc(C(F)(F)F)cc(C(F)(F)F)c2)C3=O)cc1`, the ED50 in the assay with Cavia porcellus [4] is 0.073 mg/kg. In addition, at Substance-P receptor, the IC50 is 0.85 nM. This compound came in with an ED30 in the assay with Cavia porcellus [2] of 0.37 mg/kg. The Shutdown time in the assay with Cavia porcellus [3] stood at 10.1 min.

Consider `Cc1ccc(-c2c3n(c(=O)c4ncccc24)C[C@H](C)CN(Cc2cc(C(F)(F)F)cc(C(F)(F)F)c2)C3=O)cc1`, for which, at Substance-P receptor, the IC50 came to 9.5 nM. Also, the Shutdown time in the assay on Cavia porcellus [3] turned out to be 5.9 min.

At Substance-P receptor, `Cc1ccc(-c2c3n(c(=O)c4ncccc24)CCCCCN(Cc2cc(C(F)(F)F)cc(C(F)(F)F)c2)C3=O)cc1` registered an IC50 of 1.8 nM. Besides, in the assay on Cavia porcellus [1], the ED50 came to 0.04 mg/kg. In addition, in the assay on Cavia porcellus [2], the ED30 turned out to be 0.086 mg/kg. This compound also had a Shutdown time in the assay on Cavia porcellus [3] of 17.1 min.

Consider `Cc1ccc(-c2c3n(c(=O)c4ncccc24)CCN(Cc2cc(C(F)(F)F)cc(C(F)(F)F)c2)C3=O)cc1`, for which the IC50 at Substance-P receptor was 2.3 nM.

Turning to `Cc1ccc(-c2c3n(c(=O)c4ncccc24)CC[C@@H](C)CN(Cc2cc(C(F)(F)F)cc(C(F)(F)F)c2)C3=O)cc1` (stereo in doubt; (aR,9R)-8b), the ID50 with Cavia porcellus [5] stood at 0.0043 mg/kg. Also, the ED50 in the assay on Cavia porcellus [1] was 0.033 mg/kg. The compound further had an ED30 with Cavia porcellus [2] of 0.051 mg/kg. The Shutdown time in the assay on Cavia porcellus [3] is on record as 21.8 min.

Turning to `Cc1ccc(-c2c3n(c(=O)c4ncccc24)CC[C@@H](C)CN(Cc2cc(C(F)(F)F)cc(C(F)(F)F)c2)C3=O)cc1` (stereo in doubt; (aS,9R)-8b), in the assay on Cavia porcellus [5], the ID50 stood at 0.026 mg/kg.

Consider `Cc1ccc(-c2c3n(c(=O)c4ncccc24)CC[C@H](C)CN(Cc2cc(C(F)(F)F)cc(C(F)(F)F)c2)C3=O)cc1` (stereo in doubt; (aS,9S)-8b) [7-(3,5-BIS-TRIFLUOROMETHYL-BENZYL)-9-METHYL-5-P-TOLYL-8,9,10,11-TETRAHYDRO-7H-1,7,11A-TRIAZA-CYCLOOCTA[B]NAPHTHALENE-6,12-DIONE (ATROPISOMERIC MIX)], for which the ED50 in the assay with Cavia porcellus [5] (Cavia porcellus, Plasma, iv, read-out: ID50 (the source's name)) was more than 0.3 mg/kg. This compound also yielded a Shutdown time in the assay on Cavia porcellus [3] of 6.7 min.

As to `Cc1ccc(-c2c3n(c(=O)c4ncccc24)CCCCN(Cc2cc(C(F)(F)F)cc(C(F)(F)F)c2)C3=O)cc1` [7-(3,5-BIS-TRIFLUOROMETHYL-BENZYL)-5-P-TOLYL-8,9,10,11-TETRAHYDRO-7H-1,7,11A-TRIAZA-CYCLOOCTA[B]NAPHTHALENE-6,12-DIONE (ATROPISOMERIC MIX)], the ED50 with Cavia porcellus [1] is 0.019 mg/kg. Moreover, the ED30 with Cavia porcellus [2] is 0.066 mg/kg. For the same compound, the Shutdown time in the assay with Cavia porcellus [3] (0.3 mg/kg) is 7.4 min and 19.2 min and 15.7 min.

In the assay on Cavia porcellus [6], `Cc1ccc(-c2c(C(=O)N(C)Cc3cc(C(F)(F)F)cc(C(F)(F)F)c3)n(C)c(=O)c3ncccc23)cc1` [7-METHYL-8-OXO-5-P-TOLYL-7,8-DIHYDRO-[1,7]NAPHTHYRIDINE-6-CARBOXYLIC ACID (3,5-BIS-TRIFLUOROMETHYL-BENZYL)-METHYL-AMIDE (STRUCTURAL MIX)] showed an ED30 of 0.1 mg/kg. The ED50 in the assay with Cavia porcellus [1] is 0.11 mg/kg. Further, the Shutdown time in the assay on Cavia porcellus [3] (0.3 mg/kg) is 12.9 min [middle of 4 runs].

Source of the values: ChEMBL document CHEMBL1132279, “Axially chiral 1,7-naphthyridine-6-carboxamide derivatives as orally active tachykinin NK(1) receptor antagonists: synthesis, antagonistic activity, and effects on bladder functions” (J Med Chem, 1999).
